# Results from article PMC3288537 (ACS Chemical Biology, 2011).
# Columns and labels:
# Type in all cases: biochemical
# [1] = target: T1, PTP-SL (Homo sapiens, UniProt Q15256); test: Dose-response OMFP phosphatase assay, PTP-SL; details: read-out: IC50 PTP-SL; OMFP substrate
# T1 sequence (Q15256 22-657): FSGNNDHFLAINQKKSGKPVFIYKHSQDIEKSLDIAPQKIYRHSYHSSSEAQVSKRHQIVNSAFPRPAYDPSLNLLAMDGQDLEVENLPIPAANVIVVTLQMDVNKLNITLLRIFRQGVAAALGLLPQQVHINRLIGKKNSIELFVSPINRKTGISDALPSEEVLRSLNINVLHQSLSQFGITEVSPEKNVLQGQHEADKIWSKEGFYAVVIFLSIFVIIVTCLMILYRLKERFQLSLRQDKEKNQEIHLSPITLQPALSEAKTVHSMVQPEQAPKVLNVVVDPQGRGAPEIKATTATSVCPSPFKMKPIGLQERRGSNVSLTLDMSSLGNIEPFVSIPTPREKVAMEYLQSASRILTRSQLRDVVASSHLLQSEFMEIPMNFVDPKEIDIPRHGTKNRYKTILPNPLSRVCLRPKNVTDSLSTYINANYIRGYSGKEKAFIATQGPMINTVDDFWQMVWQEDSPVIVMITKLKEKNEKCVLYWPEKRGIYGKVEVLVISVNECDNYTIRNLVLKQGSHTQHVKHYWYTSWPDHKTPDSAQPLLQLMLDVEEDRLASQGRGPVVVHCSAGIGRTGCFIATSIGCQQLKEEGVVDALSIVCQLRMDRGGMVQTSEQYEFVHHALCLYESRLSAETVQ
# [2] = target: T2, SHP2 (Homo sapiens, UniProt Q06124); test: Dose-response OMFP phosphatase assay, SHP2; details: read-out: IC50 SHP2; OMFP substrate
# T2 sequence (Q06124 1-593): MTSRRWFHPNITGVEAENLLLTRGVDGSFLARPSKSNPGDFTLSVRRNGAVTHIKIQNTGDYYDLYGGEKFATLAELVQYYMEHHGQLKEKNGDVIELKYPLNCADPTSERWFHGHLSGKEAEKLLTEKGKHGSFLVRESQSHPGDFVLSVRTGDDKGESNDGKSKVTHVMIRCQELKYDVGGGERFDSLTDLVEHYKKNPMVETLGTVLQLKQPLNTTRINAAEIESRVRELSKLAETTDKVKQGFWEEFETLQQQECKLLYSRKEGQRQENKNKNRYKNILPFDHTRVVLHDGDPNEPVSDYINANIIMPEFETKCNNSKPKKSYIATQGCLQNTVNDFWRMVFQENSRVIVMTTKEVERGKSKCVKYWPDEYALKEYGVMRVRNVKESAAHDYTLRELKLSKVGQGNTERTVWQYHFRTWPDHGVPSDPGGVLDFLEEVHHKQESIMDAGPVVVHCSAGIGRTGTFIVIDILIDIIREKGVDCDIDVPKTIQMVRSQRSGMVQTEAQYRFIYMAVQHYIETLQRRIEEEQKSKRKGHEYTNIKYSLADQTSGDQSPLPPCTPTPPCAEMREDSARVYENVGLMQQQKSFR
# Outline: (§1)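 Ten-point 2-fold dilution series of test compound prepared in DMSO. Fluorescence (ex 485/em 528 nm) read in kinetic mode over 10 min; progress-curve slopes taken as activity. IC50 by nonlinear regression (sigmoidal, variable slope).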
# [3] = target: T3, CD45 (Homo sapiens, UniProt P08575); test: Dose-response OMFP phosphatase assay, CD45; details: read-out: IC50 CD45; OMFP substrate
# T3 sequence (P08575 26-1306): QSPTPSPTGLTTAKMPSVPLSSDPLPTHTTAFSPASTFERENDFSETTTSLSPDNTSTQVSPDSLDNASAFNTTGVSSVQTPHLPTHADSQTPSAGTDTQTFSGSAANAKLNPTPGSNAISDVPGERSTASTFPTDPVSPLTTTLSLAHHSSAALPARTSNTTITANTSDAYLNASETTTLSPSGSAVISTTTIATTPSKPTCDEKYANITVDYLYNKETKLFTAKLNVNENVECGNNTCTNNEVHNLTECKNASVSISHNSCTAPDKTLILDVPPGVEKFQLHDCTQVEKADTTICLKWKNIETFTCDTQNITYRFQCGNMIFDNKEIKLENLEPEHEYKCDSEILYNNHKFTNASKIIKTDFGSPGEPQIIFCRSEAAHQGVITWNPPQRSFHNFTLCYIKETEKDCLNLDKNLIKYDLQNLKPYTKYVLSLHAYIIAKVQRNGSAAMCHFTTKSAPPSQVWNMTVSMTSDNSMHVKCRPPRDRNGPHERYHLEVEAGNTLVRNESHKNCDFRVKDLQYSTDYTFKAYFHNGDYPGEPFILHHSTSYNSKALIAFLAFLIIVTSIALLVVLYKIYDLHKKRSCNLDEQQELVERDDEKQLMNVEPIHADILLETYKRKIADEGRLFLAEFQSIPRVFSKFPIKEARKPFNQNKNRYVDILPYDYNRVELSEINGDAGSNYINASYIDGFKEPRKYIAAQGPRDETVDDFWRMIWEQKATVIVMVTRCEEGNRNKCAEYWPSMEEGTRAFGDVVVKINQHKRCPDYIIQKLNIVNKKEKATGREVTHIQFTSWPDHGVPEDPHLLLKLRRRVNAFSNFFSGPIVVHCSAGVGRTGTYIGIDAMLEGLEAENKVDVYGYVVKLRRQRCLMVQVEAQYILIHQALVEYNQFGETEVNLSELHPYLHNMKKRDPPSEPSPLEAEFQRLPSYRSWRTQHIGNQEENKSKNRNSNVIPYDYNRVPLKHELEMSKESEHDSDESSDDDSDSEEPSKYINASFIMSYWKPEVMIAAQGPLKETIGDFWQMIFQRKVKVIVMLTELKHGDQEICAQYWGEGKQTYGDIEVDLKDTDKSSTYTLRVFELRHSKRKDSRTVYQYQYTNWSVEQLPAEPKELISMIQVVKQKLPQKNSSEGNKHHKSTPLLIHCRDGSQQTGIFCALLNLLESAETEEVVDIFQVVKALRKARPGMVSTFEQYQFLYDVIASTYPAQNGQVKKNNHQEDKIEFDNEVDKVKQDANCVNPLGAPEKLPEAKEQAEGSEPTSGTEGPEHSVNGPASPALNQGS
# Outline: as §1
smiles,measurement,setting,value
O=C(O)c1ccccc1-c1ccc(/C=c2\sc3nc4cc(Br)cnc4n3c2=O)o1 [Compound 1],IC50,[1],1100 nM
same,IC50,[2],1100 nM
same,IC50,[3],3100 nM
